In ChEMBL document CHEMBL1133924, “Inhibitors of bacterial enoyl acyl carrier protein reductase (FabI): 2,9-disubstituted 1,2,3,4-tetrahydropyrido[3,4-b]indoles as potential antibacterial agents” (Bioorg Med Chem Lett, 2001) one finds MIC and IC50 data, which are given here for 33 compounds.

≈ marks a conversion by molar mass, not a printed value.

For orientation: IC50 means the concentration at which inhibition is half-maximal. Low readings indicate higher potency, high ones lower potency.

Test [1] deals with Moraxella catarrhalis. In words: In vitro antibacterial activity against Moraxella catarrhalis 1502 FabI. The procedure, abridged: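 Broth microdilution MIC in cation-adjusted Mueller–Hinton broth. Compounds were dissolved in DMSO, diluted 1:10 in water, then serially diluted. Each well received about 1×10⁶ cfu/mL inoculum. Plates were incubated at 35 °C in ambient air for 18–24 h.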

Test [2] relates to Staphylococcus aureus. In words: In vitro antibacterial activity against Staphylococcus aureus FabI.
The test system of test [3] is Escherichia coli. In words: In vitro antibacterial activity against Escherichia coli FabI.
Test [4] addresses T1, Enoyl-[acyl-carrier-protein] reductase [NADH] FabI (Escherichia coli K-12, UniProt P0AEK4).
T1 sequence (P0AEK4 whole entry): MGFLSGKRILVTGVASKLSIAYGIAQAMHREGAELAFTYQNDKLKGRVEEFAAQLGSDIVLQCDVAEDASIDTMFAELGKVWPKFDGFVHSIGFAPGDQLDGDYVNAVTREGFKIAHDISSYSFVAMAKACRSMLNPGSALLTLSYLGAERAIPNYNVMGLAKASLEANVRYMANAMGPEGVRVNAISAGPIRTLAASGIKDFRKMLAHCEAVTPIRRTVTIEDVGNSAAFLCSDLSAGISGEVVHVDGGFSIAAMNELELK
The experiment in a line: Antibacterial activity against Escherichia coli FabI.

Test [5] concerns the target T2, Enoyl-[acyl-carrier-protein] reductase [NADPH] FabI (Staphylococcus aureus, UniProt Q6GI75).
T2 sequence (Q6GI75 whole entry): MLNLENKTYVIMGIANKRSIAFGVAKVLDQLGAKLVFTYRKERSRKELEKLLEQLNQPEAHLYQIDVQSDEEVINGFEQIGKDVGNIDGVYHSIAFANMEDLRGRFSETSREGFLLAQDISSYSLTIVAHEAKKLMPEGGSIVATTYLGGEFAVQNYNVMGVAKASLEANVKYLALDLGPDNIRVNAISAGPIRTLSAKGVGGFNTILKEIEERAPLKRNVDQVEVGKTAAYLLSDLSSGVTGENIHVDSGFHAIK
In words: Antibacterial activity against Staphylococcus aureus FabI.

Test [6] addresses T1, Enoyl-[acyl-carrier-protein] reductase [NADH] FabI. In words: Antibacterial activity against Escherichia coli Enoyl-[acyl-carrier-protein] reductase was determined.

Regarding `Oc1cc(Cl)ccc1Oc1ccc(Cl)cc1Cl`, the MIC worked out at 0.06 µg/mL (≈ 0.207 µM) in test [1], 0.03 µg/mL (≈ 0.104 µM) in test [2] and 4 µg/mL (≈ 13.8 µM) in test [3].
For the compound `O=C(c1cc(Cl)cc(Cl)c1O)N1CCc2c(n(Cc3ccc(O)cc3)c3ccccc23)C1`, the values for the half-maximal inhibitory concentration (IC50) in test [4] and in test [5] were 9.9 µM and 1800 nM, respectively.
As for `O=C(c1ccc(O)cc1)N1CCc2c(n(Cc3ccccc3)c3ccccc23)C1`, the half-inhibitory concentration (IC50) in test [6] came to 27 µM.
As for `Nc1ccc(Cn2c3c(c4ccccc42)CCN(C(=O)c2ccc(O)cc2)C3)cc1`, the results for the half-inhibitory concentration (IC50) in test [4] and in test [5] were 21.4 µM and 670 nM, respectively.
The compound `O=C(c1ccc(O)cc1)N1CCc2c(c3ccccc3n2Cc2ccc(O)cc2)C1` returned an IC50 in test [5] of 32400 nM. This lies in the double-digit micromolar range.
Regarding `O=C(c1ccc(O)cc1)N1CCc2c(n(Cc3ccc(F)cc3)c3ccccc23)C1`, the IC50 in test [4] was 4.2 µM; in test [5] it was 250 nM.
Consider `CCCCc1ccc(C(=O)N2CCc3c(n(Cc4ccc(O)cc4)c4ccccc34)C2)cc1`, for which the IC50 in test [4] is above 50 µM; in test [5], 510 nM.
On to `O=C(c1cccc(O)c1)N1CCc2c(n(Cc3ccc(O)cc3)c3ccccc23)C1`, for which the figures for the half-inhibitory concentration (IC50) in test [4] and in test [5] were above 50 µM and 3400 nM, respectively.
The matching figures for `COc1ccc(C(=O)N2CCc3c(n(Cc4ccc(O)cc4)c4ccccc34)C2)cc1`: 35.5 µM and 370 nM.
With `O=C(O)c1ccc(Cn2c3c(c4ccccc42)CCN(C(=O)c2ccc(O)cc2)C3)cc1`, the concentration for half-maximal inhibition (IC50) in test [4] was above 50 µM; in test [5], 8700 nM.
On to `CS(=O)(=O)c1ccc(Cn2c3c(c4ccccc42)CCN(C(=O)c2ccc(O)cc2)C3)cc1`, for which the results for the IC50 in test [4] and in test [5] were 4.5 µM and 330 nM, respectively.
Consider `CNc1ccc(C(=O)N2CCc3c(n(Cc4ccc(O)cc4)c4ccccc34)C2)cc1`, for which the concentration for half-maximal inhibition (IC50) worked out at 38.6 µM in test [4] and 2100 nM in test [5].
Turning to `O=C(c1ccc(O)cc1)N1CCc2c(n(Cc3cccc(O)c3)c3ccccc23)C1`, the IC50 in test [6] was 8.8 µM.
In the case of `COC(=O)c1ccc(C(=O)N2CCc3c(n(Cc4ccc(O)cc4)c4ccccc34)C2)cc1`, the results for the IC50 in test [4] and in test [5] were above 50 µM and 2000 nM, respectively.
Turning to `O=C(c1ccc(O)cc1)N1CCc2c([nH]c3ccccc23)C1c1ccc(O)cc1` (configuration not stated), the half-inhibitory concentration (IC50) in test [5] was 28100 nM. That is a double-digit micromolar value.
For `O=C(c1ccc(Cl)cc1)N1CCc2c(n(Cc3ccc(O)cc3)c3ccccc23)C1`, the IC50 in test [4] came out at 16.8 µM; in test [5], 180 nM. In addition, the figures for the MIC in test [1], in test [2] and in test [3] were above 64 µg/mL, 4 µg/mL (≈ 9.59 µM) and above 64 µg/mL, respectively.
On to `O=C(c1ccc(O)c(Cl)c1)N1CCc2c(n(Cc3ccc(O)cc3)c3ccccc23)C1`, for which the 50% inhibitory concentration (IC50) was 3.4 µM in test [4] and 160 nM in test [5]. Further, the MIC was 4 µg/mL (≈ 9.24 µM) in test [1], 1 µg/mL (≈ 2.31 µM) in test [2] and above 64 µg/mL in test [3].
The corresponding values for `O=C(c1ccc(Cl)cc1O)N1CCc2c(n(Cc3ccc(O)cc3)c3ccccc23)C1` are 6.1 µM, 160 nM, 2 µg/mL (≈ 4.62 µM), 1 µg/mL (≈ 2.31 µM) and above 64 µg/mL.
As for `O=C(c1ccc(Cl)cc1Cl)N1CCc2c(n(Cc3ccc(O)cc3)c3ccccc23)C1`, the values for the half-maximal inhibitory concentration (IC50) in test [4] and in test [5] were 35.8 µM and 1800 nM, respectively.
The matching figures for `Cc1cc(C(=O)N2CCc3c(n(Cc4ccc(O)cc4)c4ccccc34)C2)cc(C)c1O`: 23 µM and 2900 nM.
In the case of `O=C(c1ccc(O)cc1)N1CCc2c([nH]c3ccccc23)C1`, the IC50 in test [6] is 18 µM.
`O=C(c1ccccc1)N1CCc2c(n(Cc3ccc(O)cc3)c3ccccc23)C1`: the half-maximal inhibitory concentration (IC50) in test [4] came out at 2.7 µM; in test [5] it was 490 nM.
Turning to `O=C(c1ccccc1O)N1CCc2c(n(Cc3ccc(O)cc3)c3ccccc23)C1`, the results for the IC50 in test [4] and in test [5] were 4.3 µM and 720 nM, respectively. Also, the MIC was 8 µg/mL (≈ 20.1 µM) in test [1], 4 µg/mL (≈ 10 µM) in test [2] and above 64 µg/mL in test [3].
As for `Cc1cc(C(=O)N2CCc3c(n(Cc4ccc(O)cc4)c4ccccc34)C2)ccc1O`, the IC50 in test [4] turned out to be 4.4 µM; in test [5], 180 nM. Moreover, the MIC in test [1] was 8 µg/mL (≈ 19.4 µM); in test [2], 1 µg/mL (≈ 2.42 µM); in test [3], above 64 µg/mL.
For the compound `Nc1ccc(C(=O)N2CCc3c(n(Cc4ccc(O)cc4)c4ccccc34)C2)cc1`, the IC50 in test [4] worked out at 4 µM; in test [5], 1000 nM.
In turn, `COC(=O)Cn1c2c(c3ccccc31)CCN(C(=O)c1ccc(O)cc1)C2` displayed an IC50 in test [6] of 34.9 µM.
On to `Cc1ccc(C(=O)N2CCc3c(n(Cc4ccc(O)cc4)c4ccccc34)C2)cc1`, for which the values for the IC50 in test [4] and in test [5] were 5.2 µM and 240 nM, respectively. Further, the results for the MIC in test [1], in test [2] and in test [3] were above 64 µg/mL, 0.5 µg/mL (≈ 1.26 µM) and above 64 µg/mL, respectively.
With `Cc1ccc(C(=O)N2CCc3c(n(Cc4ccc(O)cc4)c4ccccc34)C2)c(O)c1`, the IC50 came out at 8.2 µM in test [4] and 120 nM in test [5]. The results for the MIC in test [1], in test [2] and in test [3] were 4 µg/mL (≈ 9.7 µM), 1 µg/mL (≈ 2.42 µM) and above 64 µg/mL, respectively.
The compound `COC(=O)CCCCn1c2c(c3ccccc31)CCN(C(=O)c1ccc(O)cc1)C2` showed a half-inhibitory concentration (IC50) in test [6] of 26.8 µM.
`CN(Cc1cc2ccccc2n1Cc1ccc(O)cc1)C(=O)c1ccc(O)cc1` came in with a concentration for half-maximal inhibition (IC50) in test [5] of 1000 nM.
In the case of `Cn1c2c(c3ccccc31)CCN(C(=O)c1ccc(O)cc1)C2`, half-maximal inhibition in test [6] (IC50) required 11 µM.
`Cc1cc(O)c(C)c(O)c1C(=O)N1CCc2c(n(Cc3ccc(O)cc3)c3ccccc23)C1`: the IC50 in test [4] is above 50 µM; in test [5], above 50000 nM.
Take `O=C(c1ccc(O)cc1)N1CCc2c(n(Cc3ccc(O)cc3)c3ccccc23)C1`: the IC50 in test [4] worked out at 4.2 µM; in test [5], 110 nM. Further, the figures for the MIC in test [1], in test [2] and in test [3] were 8 µg/mL (≈ 20.1 µM), 0.5 µg/mL (≈ 1.25 µM) and above 64 µg/mL, respectively.
